Test results as given in ChEMBL document CHEMBL1124349, “Novel benzodiazepine receptor partial agonists: oxadiazolylimidazobenzodiazepines” (J Med Chem, 1989).

Tests used:
[1] = biological target: GABA-A receptor; anion channel (Rattus norvegicus) (UniProt O09028+P15431+P18506+P18508+P19969+P20236+P23574+P23576+P28471+P28473+P30191+P62813+P63079+P63138+Q91ZM7+Q9ES14); assay: Ratio of binding affinity to the GABA-A receptor in the presence and absence of GABA; assay type: protein-complex assay
Outline: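 [3H]-Ro 15-1788 displacement in washed rat cortical membranes (Krebs/HEPES pH 7.4, nipecotic acid 10^-4 M, 30 °C, 60 min) run with and without GABA at 0.3 mM. Nonspecific binding was defined by 3 μM clonazepam, and read-out was filtration with scintillation counting. The value is the ratio of the affinities obtained with GABA and without it.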

[2] = biological target: GABA-A receptor; anion channel; assay: Inhibition of [3H]-Ro- 15-1788 binding to GABA-A benzodiazepine receptor of rat cortical membranes; assay type: cell membranes, Membrane
Outline: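 Rat (Sprague–Dawley, 250-300 g) cortical membranes, water-washed and frozen at -20 °C ≥18 h, then washed repeatedly in Krebs/HEPES pH 7.4. Incubated with 0.2-0.5 mg protein, [3H]-Ro 15-1788 (5 nM stock added), 10^-4 M nipecotic acid, 30 °C for 60 min. Nonspecific binding with 3 μM clonazepam. Filtration, scintillation counting.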

Cc1noc(-c2ncn3c2CN=C(c2ccccc2)c2ccccc2-3)n1
GABA shift [1]: 1.94
IC50 [2]: 24 nM
